Assay results taken from ChEMBL document CHEMBL1134499, “Structure-activity relationships of 1,4-dihydro-(1H,4H)-quinoxaline-2,3-diones as N-methyl-D-aspartate (glycine site) receptor antagonists. 1. Heterocyclic substituted 5-alkyl derivatives” (J Med Chem, 2001).
pEC50, pIC50: −log10 of the molar value. Converted amounts (≈) assume the structure as drawn.

Tests used:
Rattus norvegicus = species on record: Rattus norvegicus; assay: Inhibition of NMDA-induced depolarizations in rat cortical wedges.; format: functional
[1] = Solubility in water at pH 4-5; format: physicochemical
Glutamate NMDA receptor = assay: Binding affinity at glycine binding site of NMDA receptor in rat cortical membranes by [3H]L-689,560 displacement.; format: cell membranes, Membrane
Mus musculus [2] = assay: Ability to prevent NMDA-induced hyperlocomotion in the mouse following iv administration of 20 mg/kg dose; 1/9; format: functional
[3] = Solubility in 0.1 M aqueous D-arginine at pH 9
[4] = Solubility in 0.1 m aqueous D-arginine at pH 9; format: physicochemical
Mus musculus [5] = assay: Ability to prevent NMDA-induced hyperlocomotion in the mouse following iv administration of 20 mg/kg dose; 0/9; format: functional
Mus musculus [6] = assay: Ability to prevent NMDA-induced hyperlocomotion in the mouse following iv administration of 20 mg/kg dose; 6/9; format: functional
In short: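 CD1 mice (25-30 g) received NMDA 300 mg/kg sc. Test compound was given iv via a tail vein 15 min before NMDA, dissolved in buffered saline (pH 7-9) or 0.1 M aqueous D-arginine; saline-dosed controls; usually 9-10 mice per dose. Time to onset and duration of hyperlocomotion recorded up to 15 min. Score = number of animals reaching 15 min post-NMDA.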

Mus musculus [7] = assay: Ability to prevent NMDA-induced hyperlocomotion in the mouse following iv administration of 3 mg/kg dose; 0/9; format: functional
Mus musculus [8] = assay: Ability to prevent NMDA-induced hyperlocomotion in the mouse following iv administration of 30 mg/kg dose; 5/9; format: functional
Mus musculus [9] = assay: Ability to prevent NMDA-induced hyperlocomotion in the mouse following iv administration of 10 mg/kg dose; 2/9; format: functional
Mus musculus [10] = assay: Ability to prevent NMDA-induced hyperlocomotion in the mouse following iv administration of 3 mg/kg dose; 3/10; format: functional
Mus musculus [11] = assay: Ability to prevent NMDA-induced hyperlocomotion in the mouse following iv administration of 10 mg/kg dose; 5/10; format: functional
Mus musculus [12] = assay: Ability to prevent NMDA-induced hyperlocomotion in the mouse following iv administration of 15 mg/kg dose; 3/10; format: functional
Mus musculus [13] = assay: Ability to prevent NMDA-induced hyperlocomotion in the mouse following iv administration of 30 mg/kg dose; 10/10; format: functional
Mus musculus [14] = assay: Ability to prevent NMDA-induced hyperlocomotion in the mouse following iv administration of 20 mg/kg dose; 0/6; format: functional

SMILES	pEC50 (Rattus norvegicus)	pIC50 (Glutamate NMDA receptor)	further results
CN1CCN(Cc2cn(Cc3c(Cl)c(Cl)cc4nc(O)c(O)nc34)nn2)CC1	7.06	8.12	solubility [1]: > 10000 µg/mL; No. protected/ No.dosed (Mus musculus [2]): 1
Oc1nc2cc(Cl)c(Cl)c(Cn3ccnn3)c2nc1O	6.46	9.00	–
Oc1nc2cc(Cl)c(Cl)c(Cn3ccnc3)c2nc1O	5.89	7.64	–
Oc1nc2cc(Cl)c(Cl)c(Cn3cccn3)c2nc1O	–	8.30	solubility [3]: < 10 µg/mL
CCC(c1c(Cl)c(Cl)cc2nc(O)c(O)nc12)n1cncn1 (stereo unspecified)	6.38	8.40	solubility [4]: ~1000 µg/mL (≈ 2940 µM)
Oc1nc2cc(Cl)c(Cl)c(Cn3cnnc3)c2nc1O	5.96	7.09	–
CCN(CC)Cc1cn(Cc2c(Cl)c(Cl)cc3nc(O)c(O)nc23)nn1	6.82	8.22	No. protected/ No.dosed (Mus musculus [5]): 0
Cn1nnc(Cc2c(Cl)c(Cl)cc3nc(O)c(O)nc23)n1	–	7.11	–
CCCn1cnc(Cc2c(Cl)c(Cl)cc3nc(O)c(O)nc23)c1	6.46	8.36	No. protected/ No.dosed (Mus musculus [6]): 6; solubility [1]: > 10000 µg/mL
Oc1nc2cc(Cl)c(Cl)c(Cn3cncn3)c2nc1O	–	7.60	solubility [3]: < 10 µg/mL
CCC(c1c(Cl)c(Cl)cc2nc(O)c(O)nc12)n1cnnc1 (stereo unspecified)	7.05	8.59	No. protected/ No.dosed (Mus musculus [7]): 0; No. protected/ No.dosed (Mus musculus [6]): 6; No. protected/ No.dosed (Mus musculus [8]): 5; No. protected/ No.dosed (Mus musculus [9]): 2; solubility [4]: > 5000 µg/mL
Cc1ncnn1Cc1c(Cl)c(Cl)cc2nc(O)c(O)nc12	–	6.72	–
Oc1nc2cc(Cl)c(Cl)cc2nc1O [2,3-DIHYDROXY-6,7-DICHLOROQUINOXALINE]	–	5.70	–
Cc1ncn(Cc2c(Cl)c(Cl)cc3nc(O)c(O)nc23)n1	6.19	7.62	–
Cc1nccn1Cc1c(Cl)c(Cl)cc2nc(O)c(O)nc12	–	6.96	–
CCC(c1c(Cl)c(Cl)cc2nc(O)c(O)nc12)n1ccnc1 (stereo unspecified)	7.05	8.51	No. protected/ No.dosed (Mus musculus [5]): 0
O=c1[nH]c2cc(Cl)c(Cl)c([N+](=O)[O-])c2[nH]c1=O [LICOSTINEL]	5.96	8.85	No. protected/ No.dosed (Mus musculus [10]): 3; No. protected/ No.dosed (Mus musculus [11]): 5; No. protected/ No.dosed (Mus musculus [12]): 3
C[C@@H]1CN(O)C(=O)[C@@H]1N	4.80	5.92	No. protected/ No.dosed (Mus musculus [13]): 10; No. protected/ No.dosed (Mus musculus [11]): 5
Oc1nc2cc(Cl)c(Cl)c(Cc3ccccn3)c2nc1O	5.39	7.52	solubility [1]: < 1000 µg/mL
CCC(c1c(Cl)c(Cl)cc2nc(O)c(O)nc12)n1ccnn1 (stereo unspecified)	6.54	9.12	solubility [4]: < 1000 µg/mL; No. protected/ No.dosed (Mus musculus [14]): 0
